A short description of data set [1]: Plasma protein binding in mouse at 20 uM by equilibrium dialysis method. It counts as ADME, cell-free. Conditions: read-out: PPB (converted). The gist of the method: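 Equilibrium dialysis uses 5K MWCO membranes on a rotator at 37°C under 10% CO2. Thawed mouse plasma is adjusted to pH 7.4, and each analyte is tested at 20 µM; n = 3.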
(In general: In equilibrium dialysis only unbound substance equilibrates across the membrane.)

Data set [2] can be described thus: Partial substrate inhibition in mouse lung S9 fractions treated with trans-resveratrol preincubated for 3 mins followed by PAPS addition measured after 60 mins by Eadie-Hofstee plot analysis. It counts as ADME. Put shortly:
(§1)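 Sulfation uses pooled lung S9 (mouse 1 mg/ml, human 0.5 mg/ml final) with substrate at 0.01 µM–5 mM in 2% HP-β-CD, 5 mM MgCl2 and 10 mM potassium phosphate pH 6.5 at 37°C. After 3 min preincubation, 1 mM PAPS is added for 60 min, and the reaction is stopped with ascorbic acid and cold methanol. Triplicates are run, with a control lacking PAPS. Kinetics are fitted by nonlinear regression (partial substrate inhibition) after Eadie-Hofstee inspection.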

A short description of data set [3]: Partial substrate inhibition in human lung S9 fractions treated with trans-resveratrol preincubated for 3 mins followed by PAPS addition measured after 60 mins by Eadie-Hofstee plot analysis. It counts as ADME. Put shortly: as §1
Data set [4] is described as follows: Partial substrate inhibition in mouse lung S9 fractions treated with trans-resveratrol preincubated for 3 mins followed by UDPGA addition measured after 60 mins by Eadie-Hofstee plot analysis. Type of data set: ADME. Put shortly: (§2)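 Pooled mouse lung S9 (0.5 mg/ml final) is incubated with substrate at 0.01 µM–5 mM in 2% final HP-β-CD, alamethicin 10 µg/ml, 5 mM MgCl2 and Tris-HCl 100 mM pH 7.4 at 37°C. The reaction is started with 5 mM UDPGA and stopped at 60 min with ascorbic acid and cold methanol. Triplicates are run, with a control lacking UDPGA. Data are screened on Eadie-Hofstee plots and fitted by nonlinear regression to a partial substrate inhibition model.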

Data set [5] in a line: Drug level in human lung microsomes treated with trans-resveratrol at 0.5 mM measured at 60 mins. Type of data set: ADME. Conditions: 1 h, 500 µM. The gist of the method:
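Pooled human lung microsomes at 0.1, 0.5 and 2.5 mg/ml final, with 0.5 mM substrate in 2% final HP-β-CD, are incubated with UDPGA cofactor for 60 min. Glucuronide is quantified by LC-MS/MS, with an LOQ of 10 ng/ml.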

Data set [6] in a line: AUC (0 to infinity) in C57BL/6 mouse at 15 mg/kg, iv. It counts as ADME, organism-based. Details: time infinity, dose 15 mg/kg, route intravenous. Particulars: plasma. Put shortly:
(§3)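 Male C57BL/6 mice, 20–25 g, given a single IV dose of 15 mg/kg in 20% HP-β-CD in saline. Blood (20 µl) is drawn serially through a carotid artery cannula at 2.5–600 min, and plasma is assayed by LC-MS/MS. Noncompartmental analysis gives AUC by the linear trapezoidal rule, CL = dose/AUC0-inf, Vss = CL × MRT0-inf and t1/2 = 0.693/λ; n = 5.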

The nature of data set [7]: Clearance in C57BL/6 mouse at 15 mg/kg, iv. It counts as ADME, organism-based. More on the design: dose 15 mg/kg, route intravenous. Particulars: in vivo. Put shortly:
as §3

Data set [8] can be described thus: Volume of distribution at steady state in C57BL/6 mouse at 15 mg/kg, iv. Type of data set: ADME, organism-based. Details: dose 15 mg/kg, route intravenous. Conditions: in vivo, read-out: Vdss. Put shortly: as §3
Data set [9] is described as follows: Terminal half life in C57BL/6 mouse at 15 mg/kg, iv. Type of data set: ADME, organism-based. More on the design: dose 15 mg/kg, route intravenous. Particulars: in vivo, read-out: beta t1/2. Put shortly:
as §3

Data set [10] is described as follows: Bioavailability in C57BL/6 mouse at 15 mg/kg, iv. It counts as ADME, organism-based. Conditions: in vivo.
Data set [11] can be described thus: Drug metabolism in mouse lung S9 fractions assessed as trans-resveratrol-3-O-glucuronide formation preincubated for 3 mins followed by UDPGA addition measured after 60 mins by Eadie-Hofstee plot analysis. Type of data set: ADME, tissue-based. Particulars: s9, 1 h. The gist of the method:
as §2

Data set [12] in a line: Drug metabolism in mouse lung S9 fractions assessed as trans-resveratrol-3-sulfate formation preincubated for 3 mins followed by PAPS addition measured after 60 mins by Eadie-Hofstee plot analysis. Type of data set: ADME, tissue-based. Conditions: s9, 1 h. Put shortly:
as §1

Data set [13] in a line: Drug metabolism in human lung S9 fractions assessed as trans-resveratrol-3-sulfate formation preincubated for 3 mins followed by PAPS addition measured after 60 mins by Eadie-Hofstee plot analysis. It counts as ADME, tissue-based. Particulars: s9, 1 h. The gist of the method: as §1

As to `O=S(=O)(O)Oc1cc(O)cc(/C=C/c2ccc(O)cc2)c1`, the fraction unbound at 20 µM in [1] is 0.128. The Ki in [2] was 2.02 mM; in data set [3], 23.2 mM.
In the case of `O=C(O)[C@H]1O[C@@H](Oc2cc(O)cc(/C=C/c3ccc(O)cc3)c2)[C@H](O)[C@@H](O)[C@@H]1O`, in [1], the fraction unbound at 20 µM is 0.333. In data set [4], the Ki came to 6.63 mM. Further, the Drug metabolism in data set [5] is < 10 ng/mL.
One may read the AUC(0-inf) as total exposure, with the tail of the curve extrapolated. Higher therefore signals more exposure. For orientation: clearance means a measure of how efficiently the substance is removed, as volume per time. A high value points to efficient removal. By bioavailability is commonly meant dose-corrected exposure relative to a reference, in per cent. A low value points to poor availability. Broadly, the Km is the substrate concentration at which the rate is half of its maximum. As usually defined, the Vmax is the rate approached at saturating substrate. Consider `Oc1ccc(/C=C/c2cc(O)cc(O)c2)cc1` [RESVERATROL], for which the fraction unbound at 20 µM in data set [1] is 0.0805. The AUC(0-inf) in data set [6] is 4.92 µM·h. The clearance in data set [7] turned out to be 280 mL/min/kg. In addition, the Vd in data set [8] was 34.9 L/kg. Moreover, the half-life in data set [9] was determined as 1.69 h. In [10], the bioavailability was 49.9%. For the same compound, the Km in data set [11] turned out to be 7.34 µM; in data set [12] it was 2.69 µM; in data set [13], 4.45 µM. Moreover, the Vmax in data set [11] was 324.4 pmol/min/mg; in [12], 7.05 pmol/min/mg; in [13] it was 16.15 pmol/min/mg.

The values above are taken from ChEMBL document CHEMBL3526143, “Pulmonary metabolism of resveratrol: in vitro and in vivo evidence” (Drug Metab Dispos, 2013).
